Measured values published in ChEMBL document CHEMBL3763127, “Design, synthesis and biological evaluation of novel asperphenamate derivatives” (Eur J Med Chem, 2016).

How the values were obtained:
Format in all cases: functional, cell-based
MCF7 = test: Cytotoxicity against human MCF7 cells after 3 days by MTT assay; conditions: MCF7, 72 h
How it was run: (§1)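 MCF-7, HeLa and BEL-7402 cells were grown in RPMI 1640 with 10% heat-inactivated FBS, 1 mM glutamine and penicillin/streptomycin at 37 °C under 5% CO2. They were exposed to compound for 3 days, then read by MTT at 570 nm. Viability was taken as treated/control absorbance, and IC50 was derived from it. Values are mean SD of three independent experiments.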

[1] = Cytotoxicity against human Bel7402 cells after 3 days by MTT assay; conditions: Bel-7402, 72 h; how it was run: as §1
HeLa = test: Cytotoxicity against human HeLa cells after 3 days by MTT assay; conditions: 72 h; how it was run: as §1

Compound | IC50 (MCF7) | IC50 [1] | IC50 (HeLa)
Cc1ccc(S(=O)(=O)N[C@@H](Cc2ccccc2)C(=O)OC[C@@H](Cc2ccccc2)NC(=O)c2ccccc2)cc1 | 28.6 µM | 54.3 µM | 41.9 µM
O=C(N[C@@H](COC(=O)[C@@H](Cc1ccccc1)NC(=O)c1cccs1)Cc1ccccc1)c1ccccc1 | > 100 µM | > 100 µM | > 100 µM
CS(=O)(=O)N[C@@H](Cc1ccccc1)C(=O)OC[C@H](Cc1ccccc1)NC(=O)c1ccccc1 | 76.3 µM | 70.4 µM | 93.9 µM
O=C(N[C@@H](COC(=O)[C@@H](Cc1ccccc1)NC(=O)n1cncn1)Cc1ccccc1)c1ccccc1 | 89 µM | 95.7 µM | 91.2 µM
Cc1ccc(S(=O)(=O)N[C@H](Cc2ccccc2)C(=O)OC[C@@H](Cc2ccccc2)NC(=O)c2ccccc2)cc1 | 36.7 µM | 22.2 µM | 31.6 µM
O=C(N[C@@H](COC(=O)[C@@H](Cc1ccccc1)NC(=O)c1ccco1)Cc1ccccc1)c1ccccc1 | > 100 µM | > 100 µM | > 100 µM
Cc1ccc(S(=O)(=O)N[C@@H](Cc2ccccc2)C(=O)OC[C@H](Cc2ccccc2)NC(=O)c2ccccc2)cc1 | 61.1 µM | 50 µM | 37.6 µM
CS(=O)(=O)N[C@H](Cc1ccccc1)C(=O)OC[C@H](Cc1ccccc1)NC(=O)c1ccccc1 | 21.9 µM | 37 µM | 22.1 µM
O=C(N[C@H](COC(=O)[C@@H](Cc1ccccc1)NC(=O)c1cccnc1)Cc1ccccc1)c1ccccc1 (single isomer, unassigned) | 16.7 µM | 16.6 µM | 24.9 µM
O=C(N[C@@H](COC(=O)[C@H](Cc1ccccc1)NC(=O)n1ccnc1)Cc1ccccc1)c1ccccc1 (single isomer, unassigned) | > 100 µM | > 100 µM | > 100 µM
CS(=O)(=O)N[C@H](Cc1ccccc1)C(=O)OC[C@@H](Cc1ccccc1)NC(=O)c1ccccc1 | 60 µM | 52.2 µM | 64 µM
O=C(N[C@@H](COC(=O)[C@H](Cc1ccccc1)NC(=O)c1ccncc1)Cc1ccccc1)c1ccccc1 (single isomer, unassigned) | 64.8 µM | > 100 µM | > 100 µM
O=C(N[C@H](COC(=O)[C@H](Cc1ccccc1)NC(=O)c1cccnc1)Cc1ccccc1)c1ccccc1 | > 100 µM | > 100 µM | > 100 µM
O=C(N[C@H](COC(=O)[C@H](Cc1ccccc1)NC(=O)n1cncn1)Cc1ccccc1)c1ccccc1 | > 100 µM | > 100 µM | > 100 µM
O=C(N[C@@H](COC(=O)[C@@H](Cc1ccccc1)NC(=O)c1cccnc1)Cc1ccccc1)c1ccccc1 | > 100 µM | > 100 µM | > 100 µM
O=C(N[C@H](COC(=O)[C@@H](Cc1ccccc1)NC(=O)c1ccncc1)Cc1ccccc1)c1ccccc1 (single isomer, unassigned) | 15.3 µM | 19.3 µM | 33.8 µM

Compound | IC50 (MCF7) | IC50 [1] | IC50 (HeLa)
O=C(N[C@@H](COC(=O)[C@H](Cc1ccccc1)NC(=O)c1cccs1)Cc1ccccc1)c1ccccc1 | > 100 µM | > 100 µM | > 100 µM
O=C(N[C@@H](COC(=O)[C@@H](Cc1ccccc1)NC(=O)c1ccncc1)Cc1ccccc1)c1ccccc1 | 53.6 µM | 64.7 µM | 89.7 µM
O=C(N[C@H](COC(=O)[C@H](Cc1ccccc1)NC(=O)c1ccco1)Cc1ccccc1)c1ccccc1 | > 100 µM | > 100 µM | > 100 µM
O=C(N[C@@H](COC(=O)[C@H](Cc1ccccc1)NC(=O)c1cccnc1)Cc1ccccc1)c1ccccc1 (single isomer, unassigned) | > 100 µM | > 100 µM | > 100 µM
O=C(N[C@H](COC(=O)[C@@H](Cc1ccccc1)NC(=O)c1ccco1)Cc1ccccc1)c1ccccc1 (single isomer, unassigned) | > 100 µM | > 100 µM | > 100 µM
O=C(N[C@H](COC(=O)[C@@H](Cc1ccccc1)NC(=O)n1ccnc1)Cc1ccccc1)c1ccccc1 (single isomer, unassigned) | 66.2 µM | 78.4 µM | 72.5 µM
O=C(N[C@@H](COC(=O)[C@H](Cc1ccccc1)NC(=O)c1ccco1)Cc1ccccc1)c1ccccc1 (single isomer, unassigned) | > 100 µM | > 100 µM | > 100 µM
O=C(N[C@@H](COC(=O)[C@@H](Cc1ccccc1)NC(=O)n1ccnc1)Cc1ccccc1)c1ccccc1 | 87.2 µM | 91.1 µM | 79.1 µM
O=C(N[C@H](COC(=O)[C@@H](Cc1ccccc1)NC(=O)c1cccs1)Cc1ccccc1)c1ccccc1 | > 100 µM | > 100 µM | > 100 µM
CS(=O)(=O)N[C@@H](Cc1ccccc1)C(=O)OC[C@@H](Cc1ccccc1)NC(=O)c1ccccc1 | > 100 µM | > 100 µM | > 100 µM
O=C(N[C@H](COC(=O)[C@H](Cc1ccccc1)NC(=O)n1ccnc1)Cc1ccccc1)c1ccccc1 | > 100 µM | > 100 µM | > 100 µM
O=C(N[C@H](COC(=O)[C@H](Cc1ccccc1)NC(=O)c1cccs1)Cc1ccccc1)c1ccccc1 | > 100 µM | > 100 µM | > 100 µM
O=C(N[C@@H](COC(=O)[C@H](Cc1ccccc1)NC(=O)n1cncn1)Cc1ccccc1)c1ccccc1 (single isomer, unassigned) | > 100 µM | > 100 µM | > 100 µM
O=C(N[C@H](COC(=O)[C@H](Cc1ccccc1)NC(=O)c1ccncc1)Cc1ccccc1)c1ccccc1 | > 100 µM | > 100 µM | > 100 µM
O=C(N[C@H](COC(=O)[C@@H](Cc1ccccc1)NC(=O)n1cncn1)Cc1ccccc1)c1ccccc1 (single isomer, unassigned) | 67.5 µM | 82.1 µM | 78.9 µM
